Source: PubChem BioAssay
Biofilm kill mix = clotrimazole potentiators killing C. albicans biofilm, primary screen, 4-compound mixtures. C. albicans biofilm persisters + clotrimazole, fluorescence viability; primary screen in compound mixtures of four per well. inhibition, % at 7.6 µM. 0.02% of 120,000 active. AID 1242, 2008;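 active means inhibition above 30.3% in the primary screen of four-compound pools, then above 30% when the compound was retested; inconclusive means passed the primary limit but could not be retested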;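 further: compounds exposed to preformed 24 h biofilms for 48 h; 0% = untreated biofilm control and 100% = clotrimazole plus chlorhexidine kill blank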
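Test system: C. albicans CAF4-2 wild-type biofilms; buffer or medium: RPMI/MOPS medium, pH 7.0; schedule: 24 h biofilm formation, then 48 h compound exposure, 37 °C; detection: Alamar Blue fluorescence; measure: percent inhibition of biofilm viability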
ROMK mod = ROMK potassium channel modulators, primary screen, cell-based, thallium flux, MLSMR library; ATP-sensitive inward rectifier potassium channel 1 (Homo sapiens), P48048; Tet-inducible ROMK, thallium flux fluorescence; actives lie on both sides; B-score at 10 µM; 2% of 130,000 active;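 active means signal ratio slope over the read window, or its plate-corrected B-score, at least 3 SD from the plate mean, either direction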;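 further: B-score of the F/F0 ratio slope over 7 to 12 s after thallium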
Target sequence (P48048 whole entry, looked up): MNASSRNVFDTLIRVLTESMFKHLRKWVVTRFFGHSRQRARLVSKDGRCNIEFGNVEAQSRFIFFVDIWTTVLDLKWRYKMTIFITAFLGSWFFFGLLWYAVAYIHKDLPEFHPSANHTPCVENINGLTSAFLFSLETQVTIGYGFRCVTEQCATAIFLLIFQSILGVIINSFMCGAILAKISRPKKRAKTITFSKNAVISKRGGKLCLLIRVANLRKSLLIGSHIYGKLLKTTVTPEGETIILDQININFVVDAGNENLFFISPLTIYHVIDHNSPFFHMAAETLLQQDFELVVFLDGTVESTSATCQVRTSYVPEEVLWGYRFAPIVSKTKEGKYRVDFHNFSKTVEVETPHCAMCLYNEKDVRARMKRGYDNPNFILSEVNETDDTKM
ROMK retest = ROMK channel modulator hit retest, confirmation, cell-based, thallium flux, duplicate, resupplied hits; shares compounds with ROMK mod; fluorescence ratio; stronger effect = lower value; AID 1917, 2009; 54% of 3,000 active; normalized thallium flux (F/F0 slope) at 10 µM;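 active means Flux at 10 µM at least 3 SD below or above vehicle control mean in one or both replicates; inconclusive means no clear call, values can overlap the other calls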
An asterisk follows results filed as active; ? = inconclusive; . = no result shown. The full list was thinned out, with hits kept by preference.

SMILES	Biofilm kill mix	ROMK mod	ROMK retest
O=C(CC1=NCCNC(c2ccccc2)C1)c1ccccc1O (configuration not stated)	.	-2.3*	?
O=C(O)c1cccc(NC2=C(Cl)C(=O)c3ccccc3C2=O)c1	21	-1.9	0.056*
O=C1CN(C(=O)c2cc3ccccc3oc2=O)C(c2ccccc2)c2cc(F)ccc2N1 (configuration not stated)	18	0.73	.
Cc1ccc(C(=O)c2cc([N+](=O)[O-])ccc2N2CCCCC2)c(C)c1	24	2.7*	0.083
c1ccc(CN(CC2=NCCN2)c2ccccc2)cc1	14	.	.
COc1cc(/C=C/C(=O)c2c(O)ccc3c(C)cc(=O)oc23)ccc1O	.	-3.2	.
CCC(=O)Nc1ccccc1Sc1ncnc2scc(-c3ccccc3)c12	12	.	.
Cc1cc(F)ccc1N1CCC(N2CCN(CCC(C)C)C(CCO)C2)CC1 (configuration not stated)	26	-2.8*	0.058*
Cc1ccc(Cl)cc1N1CCN(C(=O)Cc2ccc(-n3c(=O)[nH]c4ccsc4c3=O)cc2)CC1	8	.	.
CC(=O)Cc1nsc(NC(=O)c2ccc(-c3ccc(Cl)c(Cl)c3)o2)n1	18	0.16	.
CCN(CC)C(C)C#CCC(c1ccccc1)c1ccccc1 (configuration not stated)	10	.	.
O=C(CCc1ccc(Oc2cc([N+](=O)[O-])cc([N+](=O)[O-])c2)cc1)N1CCCCCC1	8	-2.9*	0.064*
O=C(OC(c1ccc(NS(=O)(=O)c2ccccc2)cc1)(C(F)(F)F)C(F)(F)F)c1ccccc1	8	-4.5*	0.062*
COc1ccc(OC)c(CNC(=O)CCCc2cn(C)c3ccccc23)c1	10	1.3*	?
OCCNC(=S)c1ccccc1	15	.	.
COc1ccccc1NC(=O)c1cc2cc(Br)ccc2cc1O	24	1.5	.
O=c1oc2ccccc2cc1-c1nc(-c2cccs2)cs1	.	-4.5*	0.018*
CN(C)c1ccc2c(c1)Sc1cc(N(C)C)ccc1N2C(=O)c1ccccc1	24	.	.
COc1ccc(-c2cc(C(F)(F)F)c(C#N)c(SCC(=O)Nc3ccc(C)cc3)n2)cc1	.	0.0019	.
Cc1ccc(CNC(=O)CN(C)S(=O)(=O)c2cccs2)cc1	6	-1	.
O=C(CCl)c1ccc2c(c1)CCN2C(=O)C1CC1	32	-2.8*	0.064*
Cc1ccccc1C(=O)Nc1cccc(C(=O)N/N=C/c2cc(Cl)cc([N+](=O)[O-])c2O)c1	13	1.7	.
CC(C)c1cc(C(=O)N2CCN(C(c3ccccc3)c3ccccc3)CC2)no1	13	-2.8	.
O=C(OCc1csc(-c2ccccc2)n1)c1ccccc1O	22	-0.28	.
Cc1ccc(F)cc1NC(=O)N1c2ccccc2NC(=O)CC1C (configuration not stated)	15	-0.0061	.
SMILES	Biofilm kill mix	ROMK mod	ROMK retest
c1ccc(CCNc2nc(-c3ccccn3)nc3ccccc23)cc1	19	.	?
O=C(Oc1cccc(/C=N/Nc2nc(Nc3ccccc3)nc(N3CCOCC3)n2)c1)c1ccco1	-2	-0.31	.
COc1ccc(N2CC(C(=O)Nc3cc(C)ccn3)CC2=O)cc1 (configuration not stated)	22	-0.17	.
CN(CC(=O)N1CCCC1)S(=O)(=O)c1ccc2ccccc2c1	-1	0.19	.
O=C(NCCCN1CCCC1=O)c1cccs1	.	.	0.075
CCc1nnc(NC(=O)CN2CCN(c3ccc(Cl)cc3)CC2)s1	.	0.039	.
Cc1cc(C)c2cc(C(=O)Nc3ccccc3)[nH]c2c1	13	.	0.079
Cc1ccc(S(=O)(=O)N2CCC(=O)N(C(COCc3cccc(C(F)(F)F)c3)Cc3ccccc3)CC2)cc1 (configuration not stated)	22	-0.49	.
N#Cc1c(NC(=O)C2CC=CCC2C(=O)O)sc2c1CCCCCC2 (configuration not stated)	9	.	.
O=C(COC(=O)Cc1ccc(Cl)cc1)Nc1c(F)cccc1F	11	-0.27	.
Brc1cccc2sc(N3CCCC3)nc12	10	-0.47	.
CCOC(=O)CC1(c2ccccc2)CCOC(C)(C)C1 (configuration not stated)	.	0.19	.
O=c1[nH]c2ccccc2nc1/C=C/c1ccc(Cl)cc1	1	-0.2	.
O=C1CC(=O)N2N=C(c3ccc([N+](=O)[O-])cc3)SC2=N1	3	0.21	.
COc1cccc(/C=N/NC(=O)CC2C(=O)NN=C2C)c1O (configuration not stated)	.	-0.2	.
CC(=O)Nc1ccc(NC(=O)C(C)Oc2ccc(Cl)cc2Cl)cc1 (configuration not stated)	5	.	.
